Results as given in ChEMBL document CHEMBL3112482, “Nonclassical antifolates, part 5. Benzodiazepine analogs as a new class of DHFR inhibitors: synthesis, antitumor testing and molecular modeling study” (Eur J Med Chem, 2014).

How the values were obtained:
Assay type in all cases: functional
HOP-62 = experiment: Growth inhibition of human HOP62 cells at 10 uM after 48 hrs; conditions: HOP-62, 48 h, read-out: GI
Summary of the method: (§1)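 Single-dose primary screen in the NCI 60 human tumour cell line panel, run at the NCI facility. The panel covers nine subpanels: leukaemia, non-small cell lung, colon, CNS, melanoma, ovarian, renal, prostate and breast. Read-out was percent growth of treated cells, shown as a mean graph and reported as percent growth inhibition.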

SN12C = experiment: Growth inhibition of human SN12C cells at 10 uM after 48 hrs; conditions: read-out: GI
Summary of the method: (§2)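 NCI 60-cell-line disease-oriented human tumor panel, single-dose primary screen at 10 µM. Data given as mean-graph percent growth of treated cells, reported as percent growth inhibition (GI %).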

SR = experiment: Growth inhibition of human SR cells at 10 uM after 48 hrs; conditions: read-out: GI; summary of the method: as §2
U-251 = experiment: Growth inhibition of human U251 cells at 10 uM after 48 hrs; conditions: U-251, 48 h, read-out: GI; summary of the method: as §2
TK-10 = experiment: Growth inhibition of human TK10 cells at 10 uM after 48 hrs; conditions: TK-10, 48 h, read-out: GI; summary of the method: as §2
K562 = experiment: Growth inhibition of human K562 cells at 10 uM after 48 hrs; conditions: K562, 48 h, read-out: GI; summary of the method: as §1
T47D = experiment: Growth inhibition of human T47D cells at 10 uM after 48 hrs; conditions: read-out: GI; summary of the method: as §2
SF-295 = experiment: Growth inhibition of human SF295 cells at 10 uM after 48 hrs; conditions: SF-295, 48 h, read-out: GI; summary of the method: as §2
SK-MEL-5 = experiment: Growth inhibition of human SK-MEL-5 cells at 10 uM after 48 hrs; conditions: SK-MEL-5, 48 h, read-out: GI; summary of the method: as §2
[1] = Growth inhibition of human EKVX cells at 10 uM after 48 hrs; conditions: read-out: GI; summary of the method: as §1
[2] = Growth inhibition of human NCI-ADR-RES cells at 10 uM after 48 hrs; conditions: read-out: GI; summary of the method: as §1
[3] = Growth inhibition of human OVCAR4 cells at 10 uM after 48 hrs; conditions: OVCAR-4, 48 h, read-out: GI; summary of the method: as §1
SK-OV-3 = experiment: Growth inhibition of human SKOV3 cells at 10 uM after 48 hrs; conditions: SK-OV-3, 48 h, read-out: GI; summary of the method: as §2
NCI-H23 = experiment: Growth inhibition of human NCI-H23 cells at 10 uM after 48 hrs; conditions: NCI-H23, 48 h, read-out: GI; summary of the method: as §1
[4] = Growth inhibition of human UO31 cells at 10 uM after 48 hrs; conditions: UO-31, 48 h, read-out: GI; summary of the method: as §2
SF-268 = experiment: Growth inhibition of human SF268 cells at 10 uM after 48 hrs; conditions: SF-268, 48 h, read-out: GI; summary of the method: as §2
PC-3 = experiment: Growth inhibition of human PC3 cells at 10 uM after 48 hrs; conditions: PC-3, 48 h, read-out: GI; summary of the method: as §1
SNB-75 = experiment: Growth inhibition of human SNB75 cells at 10 uM after 48 hrs; conditions: SNB-75, 48 h, read-out: GI; summary of the method: as §2
[5] = Growth inhibition of human OVCAR5 cells at 10 uM after 48 hrs; conditions: OVCAR-5, 48 h, read-out: GI; summary of the method: as §1
OVCAR-3 = experiment: Growth inhibition of human OVCAR3 cells at 10 uM after 48 hrs; conditions: OVCAR-3, 48 h, read-out: GI; summary of the method: as §1
DU-145 = experiment: Growth inhibition of human DU145 cells at 10 uM after 48 hrs; conditions: DU-145, 48 h, read-out: GI; summary of the method: as §1
[6] = Growth inhibition of human Hs 578T cells at 10 uM after 48 hrs; conditions: read-out: GI; summary of the method: as §1
A549 = experiment: Growth inhibition of human A549 cells at 10 uM after 48 hrs; conditions: A549, 48 h, read-out: GI; summary of the method: as §1
MDA-MB-231 = experiment: Growth inhibition of human MDA-MB-231 cells at 10 uM after 48 hrs; conditions: MDA-MB-231, 48 h, read-out: GI; summary of the method: as §1
ACHN = experiment: Growth inhibition of human ACHN cells at 10 uM after 48 hrs; conditions: read-out: GI; summary of the method: as §1
NCI-H226 = experiment: Growth inhibition of human NCI-H226 cells at 10 uM after 48 hrs; conditions: NCI-H226, 48 h, read-out: GI; summary of the method: as §1
LOX IMVI = experiment: Growth inhibition of human LOXIMVI cells at 10 uM after 48 hrs; conditions: read-out: GI; summary of the method: as §1
SK-MEL-28 = experiment: Growth inhibition of human SK-MEL-28 cells at 10 uM after 48 hrs; conditions: SK-MEL-28, 48 h, read-out: GI; summary of the method: as §2
[7] = Growth inhibition of human RXF393 cells at 10 uM after 48 hrs; conditions: RXF 393, 48 h, read-out: GI; summary of the method: as §1
NCI-H322M = experiment: Growth inhibition of human NCI-H322M cells at 10 uM after 48 hrs; conditions: read-out: GI; summary of the method: as §1
[8] = Growth inhibition of human SF539 cells at 10 uM after 48 hrs; conditions: SF-539, 48 h, read-out: GI; summary of the method: as §2
Malme-3M = experiment: Growth inhibition of human MALME-3M cells at 10 uM after 48 hrs; conditions: read-out: GI; summary of the method: as §1
M14 = experiment: Growth inhibition of human M14 cells at 10 uM after 48 hrs; conditions: M14, 48 h, read-out: GI; summary of the method: as §1
A498 = experiment: Growth inhibition of human A498 cells at 10 uM after 48 hrs; conditions: A498, 48 h, read-out: GI; summary of the method: as §1
SNB-19 = experiment: Growth inhibition of human SNB19 cells at 10 uM after 48 hrs; conditions: SNB-19, 48 h, read-out: GI; summary of the method: as §2
MCF7 = experiment: Growth inhibition of human MCF7 cells at 10 uM after 48 hrs; conditions: MCF7, 48 h, read-out: GI; summary of the method: as §1
HL-60(TB) = experiment: Growth inhibition of human HL-60(TB) cells at 10 uM after 48 hrs; conditions: HL-60, 48 h, read-out: GI
Summary of the method: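 NCI 60-cell-line human tumour panel covering nine subpanels (leukaemia, non-small cell lung, colon, CNS, melanoma, ovarian, renal, prostate, breast), run at the NCI facility. Primary screen tested a single dose of each compound. Read-out was percent growth of treated cells versus untreated cells, reported from the mean graph as percentage growth inhibition.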

Structure (SMILES)	inhibition of growth at 10 µM (HOP-62) [%]	inhibition of growth at 10 µM (SN12C) [%]	inhibition of growth at 10 µM (SR) [%]	inhibition of growth at 10 µM (U-251) [%]	inhibition of growth at 10 µM (TK-10) [%]	inhibition of growth at 10 µM (K562) [%]	inhibition of growth at 10 µM (T47D) [%]	inhibition of growth at 10 µM (SF-295) [%]	inhibition of growth at 10 µM (SK-MEL-5) [%]	inhibition of growth at 10 µM [1] [%]	inhibition of growth at 10 µM [2] [%]	inhibition of growth at 10 µM [3] [%]	inhibition of growth at 10 µM (SK-OV-3) [%]	inhibition of growth at 10 µM (NCI-H23) [%]	inhibition of growth at 10 µM [4] [%]	inhibition of growth at 10 µM (SF-268) [%]	inhibition of growth at 10 µM (PC-3) [%]	inhibition of growth at 10 µM (SNB-75) [%]	inhibition of growth at 10 µM [5] [%]	inhibition of growth at 10 µM (OVCAR-3) [%]	also measured
Cc1nc2c(c(-c3ccc(Br)cc3)n1)CCC/C2=C\c1ccc(Br)cc1	< 30	< 30	< 30	< 30	< 30	< 30	< 30	< 30	< 30	< 30	< 30	< 30	< 30	< 30	< 30	< 30	< 30	< 30	< 30	< 30	inhibition of growth at 10 µM (DU-145): < 30%; inhibition of growth at 10 µM [6]: < 30%; inhibition of growth at 10 µM (A549): < 30%; inhibition of growth at 10 µM (MDA-MB-231): < 30%; inhibition of growth at 10 µM (ACHN): < 30%; inhibition of growth at 10 µM (NCI-H226): < 30%; inhibition of growth at 10 µM (LOX IMVI): < 30%; inhibition of growth at 10 µM (SK-MEL-28): < 30%; inhibition of growth at 10 µM [7]: < 30%; inhibition of growth at 10 µM (NCI-H322M): < 30%; inhibition of growth at 10 µM [8]: < 30%; inhibition of growth at 10 µM (Malme-3M): < 30%; inhibition of growth at 10 µM (M14): < 30%; inhibition of growth at 10 µM (A498): < 30%; inhibition of growth at 10 µM (SNB-19): < 30%; inhibition of growth at 10 µM (MCF7): 56.7%; inhibition of growth at 10 µM (HL-60(TB)): < 30%
Cc1nc2c(c(-c3ccc(Cl)cc3)n1)CCC/C2=C\c1ccc(Cl)cc1	< 30	< 30	< 30	44	< 30	< 30	< 30	< 30	< 30	< 30	< 30	< 30	< 30	< 30	< 30	< 30	< 30	< 30	< 30	< 30	inhibition of growth at 10 µM (DU-145): < 30%; inhibition of growth at 10 µM [6]: < 30%; inhibition of growth at 10 µM (A549): < 30%; inhibition of growth at 10 µM (MDA-MB-231): < 30%; inhibition of growth at 10 µM (ACHN): < 30%; inhibition of growth at 10 µM (NCI-H226): < 30%; inhibition of growth at 10 µM (LOX IMVI): 63.2%; inhibition of growth at 10 µM (SK-MEL-28): < 30%; inhibition of growth at 10 µM [7]: < 30%; inhibition of growth at 10 µM (NCI-H322M): < 30%; inhibition of growth at 10 µM [8]: < 30%; inhibition of growth at 10 µM (Malme-3M): < 30%; inhibition of growth at 10 µM (M14): 34.7%; inhibition of growth at 10 µM (A498): < 30%; inhibition of growth at 10 µM (SNB-19): < 30%; inhibition of growth at 10 µM (MCF7): 68.7%; inhibition of growth at 10 µM (HL-60(TB)): < 30%
